Results reported in ChEMBL document CHEMBL1150787, “The L80I substitution in the reverse transcriptase domain of the hepatitis B virus polymerase is associated with lamivudine resistance and enhanced viral replication in vitro” (Antimicrob Agents Chemother, 2007).
Activity calls are given as the source filed them. The calls are words filed in the database; no cut-off is given here.

How the values were obtained:
HBV genotype D [1] = test: Antiviral activity against HBV genotype D in human Huh7 cells assessed as viral replication yield at 1 uM after 5 days relative to control; assay type: functional, hepatitis B virus genotype D, Huh-7
Method in brief: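 Transiently transfected Huh7 cells were cultured for 5 days with or without 1 μM LMV. Intracellular core-associated HBV DNA was measured by Southern blot, corrected for transfection efficiency using supernatant HBsAg (IMX enzyme immunoassay), and expressed relative to the mean of the uninhibited controls (set to 1.0). Data come from at least three experiments.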

HBV genotype D [2] = test: Antiviral activity against HBeAg-deficient HBV genotype D with precore G1896A mutation and reverse transcriptase L80I/M204I mutation in human Huh7 cells assessed as viral replication yield at 1 uM after 5 days relative to control; assay type: functional, hepatitis B virus genotype D, Huh-7
Method in brief: (§1)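 Huh7 transfectants were cultured for 5 days with or without 1 μM LMV. Intracellular core-associated HBV DNA was measured by Southern blot and densitometry. Yields were corrected for transfection efficiency by HBsAg in supernatant (IMX immunoassay) and expressed relative to the mean of uninhibited controls (1.0). Each value comes from at least three experiments.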

HBV genotype D [3] = test: Antiviral activity against HBeAg-deficient HBV genotype D with precore G1896A mutation and reverse transcriptase L80I mutation in human Huh7 cells assessed as viral replication yield at 1 uM after 5 days relative to control; assay type: functional, hepatitis B virus genotype D, Huh-7; method in brief: as §1
HBV genotype D [4] = test: Antiviral activity against HBeAg-deficient HBV genotype D with precore G1896A mutation in human Huh7 cells assessed as viral replication yield at 1 uM after 5 days relative to control; assay type: functional, hepatitis B virus genotype D, Huh-7; method in brief: as §1
HBV genotype D [5] = test: Antiviral activity against HBV genotype D with reverse transcriptase M204I mutation in human Huh7 cells assessed as inhibition of viral replication after 5 days; assay type: functional, organism-based; conditions: hepatitis B virus genotype D; Huh-7
Method in brief: (§2)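 Huh7 cells grown in DMEM with 10% FBS at 37°C and 5% CO₂, then transiently transfected with each HBV construct. Cultures were exposed continuously to LMV at 0, 0.001, 0.01, 0.1, 1 or 10 μM for 5 days. Intracellular core-associated HBV DNA was quantified by Southern blot, autoradiography and densitometry, normalised to untreated controls. EC50 was taken from a three-parameter logistic fit of three pooled assays.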

HBV genotype D [6] = test: Antiviral activity against HBV genotype D with reverse transcriptase L80I/M204I mutation in human Huh7 cells assessed as inhibition of viral replication after 5 days; assay type: functional, organism-based; conditions: hepatitis B virus genotype D; Huh-7; method in brief: as §2
HBV genotype D [7] = test: Antiviral activity against HBeAg-deficient HBV genotype D with precore G1896A mutation and reverse transcriptase L80I/L180M/M204I mutation in human Huh7 cells assessed as inhibition of viral replication after 5 days; assay type: functional, organism-based; conditions: hepatitis B virus genotype D; Huh-7; method in brief: as §2
HBV genotype D [8] = test: Antiviral activity against HBV genotype D with reverse transcriptase L180M/M204I mutation in human Huh7 cells assessed as inhibition of viral replication after 5 days; assay type: functional, organism-based; conditions: hepatitis B virus genotype D; Huh-7; method in brief: as §2
HBV genotype D [9] = test: Antiviral activity against HBeAg-deficient HBV genotype D with precore G1896A mutation and reverse transcriptase L80I mutation in human Huh7 cells assessed as inhibition of viral replication after 5 days; assay type: functional, organism-based; conditions: Hepatitis B virus, Huh-7, 120 h; method in brief: as §2
HBV genotype D [10] = test: Antiviral activity against HBV genotype D in human Huh7 cells assessed as inhibition of viral replication after 5 days; assay type: functional, organism-based; conditions: Hepatitis B virus, Huh-7, 120 h
Method in brief: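 Huh7 cells (DMEM, 10% FBS, 37°C, 5% CO2) at 60–80% confluence were transiently transfected with a wild-type HBeAg-negative HBV clone or mutants. They were exposed continuously to LMV (0–10 μM) or ADV (0–10 μM). Day-5 intracellular core-associated HBV DNA was measured by Southern blot, autoradiography and densitometry, normalized to untreated controls. Three assays were pooled; EC50 came from a three-parameter logistic fit.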

HBV genotype D [11] = test: Effect on replication efficiency of HBV genotype D with reverse transcriptase L80I/M204I mutation in human Huh7 cells assessed as increase in viral replication yield at 1 uM after 5 days relative to control; assay type: functional, hepatitis B virus genotype D, Huh-7; method in brief: as §1
HBV genotype D [12] = test: Effect on replication efficiency of HBV genotype D with reverse transcriptase L80I mutation in human Huh7 cells assessed as decrease in viral replication yield at 1 uM after 5 days relative to control; assay type: functional, hepatitis B virus genotype D, Huh-7; parameters: scale not given: the % may be the effect or the level left; method in brief: as §1
HBV genotype D [13] = test: Antiviral activity against HBeAg-deficient HBV genotype D with precore G1896A mutation and reverse transcriptase L180M/M204I mutation in human Huh7 cells assessed as inhibition of viral replication after 5 days; assay type: functional, organism-based; conditions: hepatitis B virus genotype D; Huh-7; method in brief: as §2
HBV genotype D [14] = test: Antiviral activity against HBeAg-deficient HBV genotype D with precore G1896A mutation in human Huh7 cells assessed as inhibition of viral replication after 5 days; assay type: functional, organism-based; conditions: Hepatitis B virus, Huh-7, 120 h; method in brief: as §2
HBV genotype D [15] = test: Antiviral activity against HBeAg-deficient HBV genotype D with precore G1896A mutation and reverse transcriptase M204I mutation in human Huh7 cells assessed as inhibition of viral replication after 5 days; assay type: functional, organism-based; conditions: hepatitis B virus genotype D; Huh-7; method in brief: as §2
HBV genotype D [16] = test: Antiviral activity against HBeAg-deficient HBV genotype D with precore G1896A mutation and reverse transcriptase M204I mutation in human Huh7 cells assessed as viral replication yield at 1 uM after 5 days relative to control; assay type: functional, hepatitis B virus genotype D, Huh-7; method in brief: as §1
HBV genotype D [17] = test: Antiviral activity against HBV genotype D with reverse transcriptase L80I/L180M/M204I mutation in human Huh7 cells assessed as inhibition of viral replication after 5 days; assay type: functional, organism-based; conditions: hepatitis B virus genotype D; Huh-7; method in brief: as §2
HBV genotype D [18] = test: Antiviral activity against HBeAg-deficient HBV genotype D with precore G1896A mutation and reverse transcriptase L180M/M204I mutation in human Huh7 cells assessed as viral replication yield at 1 uM after 5 days relative to control; assay type: functional, hepatitis B virus genotype D, Huh-7; method in brief: as §1
HBV genotype D [19] = test: Effect on replication efficiency of HBeAg-deficient HBV genotype D with precore G1896A mutation and reverse transcriptase L80I/M204I mutation in human Huh7 cells assessed as decrease in viral replication yield at 1 uM after 5 days relative to control; assay type: functional, hepatitis B virus genotype D, Huh-7; parameters: scale not given: the % may be the effect or the level left; method in brief: as §1
HBV genotype D [20] = test: Effect on replication efficiency of HBeAg-deficient HBV genotype D with precore G1896A mutation and reverse transcriptase L80I mutation in human Huh7 cells assessed as decrease viral replication yield at 1 uM after 5 days relative to control; assay type: functional, hepatitis B virus genotype D, Huh-7; parameters: scale not given: the % may be the effect or the level left; method in brief: as §1
HBV genotype D [21] = test: Antiviral activity against HBV genotype D with reverse transcriptase L80I mutation in human Huh7 cells assessed as inhibition of viral replication after 5 days; assay type: functional, organism-based; conditions: Hepatitis B virus, Huh-7, 120 h; method in brief: as §2
HBV genotype D [22] = test: Effect on replication efficiency of HBeAg-deficient HBV genotype D with precore G1896A mutation and reverse transcriptase L80I/L180M/M204I mutation in human Huh7 cells assessed as increase in viral replication yield at 1 uM after 5 days relative to control; assay type: functional, hepatitis B virus genotype D, Huh-7; method in brief: as §1
HBV genotype D [23] = test: Antiviral activity against HBV genotype D with reverse transcriptase L80I/M204I mutation in human Huh7 cells assessed as viral replication yield at 1 uM after 5 days relative to control; assay type: functional, hepatitis B virus genotype D, Huh-7; method in brief: as §1
HBV genotype D [24] = test: Antiviral activity against HBeAg-deficient HBV genotype D with precore G1896A mutation and reverse transcriptase L80I/L180M/M204I mutation in human Huh7 cells assessed as viral replication yield at 1 uM after 5 days relative to control; assay type: functional, hepatitis B virus genotype D, Huh-7; method in brief: as §1
HBV genotype D [25] = test: Antiviral activity against HBV genotype D with reverse transcriptase M204I mutation in human Huh7 cells assessed as viral replication yield at 1 uM after 5 days relative to control; assay type: functional, hepatitis B virus genotype D, Huh-7; method in brief: as §1
HBV genotype D [26] = test: Antiviral activity against HBV genotype D with reverse transcriptase L180M/M204I mutation in human Huh7 cells assessed as viral replication yield at 1 uM after 5 days relative to control; assay type: functional, hepatitis B virus genotype D, Huh-7; method in brief: as §1
HBV genotype D [27] = test: Antiviral activity against HBeAg-deficient HBV genotype D with precore G1896A mutation and reverse transcriptase L80I/M204I mutation in human Huh7 cells assessed as inhibition of viral replication after 5 days; assay type: functional, organism-based; conditions: hepatitis B virus genotype D; Huh-7; method in brief: as §2
HBV genotype D [28] = test: Effect on replication efficiency of HBV genotype D with reverse transcriptase L80I/L180M/M204I mutation in human Huh7 cells assessed as decrease in viral replication yield at 1 uM after 5 days relative to control; assay type: functional, hepatitis B virus genotype D, Huh-7; parameters: scale not given: the % may be the effect or the level left; method in brief: as §1
HBV genotype D [29] = test: Antiviral activity against HBV genotype D with reverse transcriptase L80I/L180M/M204I mutation in human Huh7 cells assessed as viral replication yield at 1 uM after 5 days relative to control; assay type: functional, hepatitis B virus genotype D, Huh-7; method in brief: as §1
HBV genotype D [30] = test: Antiviral activity against HBV genotype D with reverse transcriptase L80I mutation in human Huh7 cells assessed as viral replication yield at 1 uM after 5 days relative to control; assay type: functional, hepatitis B virus genotype D, Huh-7; method in brief: as §1

With `Nc1ccn([C@@H]2CS[C@H](CO)O2)c(=O)n1` [LAMIVUDINE] the “fold change (FC)” value (HBV genotype D [1]) was 0.33, the “fold change (FC)” value (HBV genotype D [2]) was 0.27 and the “fold change (FC)” value (HBV genotype D [3]) was 0.04. For the same compound, the “fold change (FC)” value (HBV genotype D [4]) was 0.35, the Activity (HBV genotype D [5]) was “inactive” and the Activity (HBV genotype D [6]) was “inactive”. For the same compound, the Activity (HBV genotype D [7]) was “inactive”, the Activity (HBV genotype D [8]) was “inactive” and the EC50 (HBV genotype D [9]) was 0.03 µM. It also gave an EC50 (HBV genotype D [10]) of 0.41 µM, an Activity (HBV genotype D [11]) of 902% and an Activity (HBV genotype D [12]) of 82%. For the same compound, the Activity (HBV genotype D [13]) was “inactive”, the EC50 (HBV genotype D [14]) was 0.46 µM and the Activity (HBV genotype D [15]) was “inactive”. The “fold change (FC)” value (HBV genotype D [16]) was 1.4, the Activity (HBV genotype D [17]) was “inactive” and the “fold change (FC)” value (HBV genotype D [18]) was 0.54. The Activity (HBV genotype D [19]) was 80%, the Activity (HBV genotype D [20]) was 88% and the EC50 (HBV genotype D [21]) was 0.03 µM. For the same compound, the Activity (HBV genotype D [22]) was 506%, the “fold change (FC)” value (HBV genotype D [23]) was 3.76 and the “fold change (FC)” value (HBV genotype D [24]) was 3.27. The “fold change (FC)” value (HBV genotype D [25]) was 0.38, the “fold change (FC)” value (HBV genotype D [26]) was 0.65 and the Activity (HBV genotype D [27]) was “inactive”. For the same compound, the Activity (HBV genotype D [28]) was 48%, the “fold change (FC)” value (HBV genotype D [29]) was 0.34 and the “fold change (FC)” value (HBV genotype D [30]) was 0.06.
